Laboratory results from PubChem BioAssay AID504383 (The Scripps Research Institute Molecular Screening Center, 2011).
Out of some 2,500 compounds screened, about 1,200 (48%) were called active. So high a share suggests a set chosen from earlier hits. Some of the results follow. A number with no mark means an inactive call.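 How the source made its calls: active means mean activation above the low control average plus 3 SD, as set in the primary screen (cut at about 12% in these data); inactive means the rest.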

Each compound was assayed against Troponin I, cardiac muscle (Homo sapiens) + Troponin T, cardiac muscle (Homo sapiens) + Troponin C, slow skeletal and cardiac muscles (Homo sapiens) (UniProt P19429+P45379+P63316) (assay: cardiac RTF calcium sensitivity activators, confirmation, biochemical, IANBD-TnC fluorescence, triplicate (AID 504383;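 further: 0% = DMSO at 0.472 mM calcium and 100% = DMSO at 2.9 mM calcium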)). Details: IANBD-labeled cardiac RTF, Ca2+ sensitivity fluorescence; at 7.2 µM; hits give high values; scaled from EC20 to saturating calcium; tested at EC20 calcium, 0.472 mM.
Summary of the method: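 Material: labelled regulated thin filaments; Reagent: 0.472 mM calcium; Incubation: 15 min compound incubation with filaments at 25 °C; Detection: filament fluorescence intensity; Evaluation: fluorescence increase normalised to calcium controls; Benchmarks: low control EC20 calcium, high control EC100 calcium.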
With COc1ccc(/C=C2\Oc3cc(OCC(=O)N4CCC(C(=O)O)CC4)ccc3C2=O)c(OC)c1 the activation was 249% (active). Brc1ccc(C2=CC(c3ccco3)n3ncnc3N2)cc1 (stereo not drawn) gave an activation of 7.55%. With CCOC(=O)CN1C(=O)S/C(=C/C=C/c2ccc(N(C)C)cc2)C1=O the activation was 3.71%. For Cc1ccccc1NC(=S)Nc1ccc(Br)cc1, the activation was 9.23%. For CC(C)(ONC(=O)Nc1ccccc1Cl)C(=O)O, the activation was 833% (active). O=C1CCC/C(=N/NC(=O)c2sc3ccccc3c2Cl)C1 gave an activation of 7.01%. In the case of Cc1ccc(C)c(C(=O)CSc2n[nH]c(C(C)C)n2)c1, the activation is reported as 128% (active). Compound O=C(Nc1ccc(F)cc1F)c1ccc(COc2c(F)c(F)cc(F)c2F)o1 has an activation of 4.6%. For N#CC1CC(c2ccc([N+](=O)[O-])cc2)=NN1c1ccc([N+](=O)[O-])cc1 (stereo not drawn), the activation was 6.69%. CSCCC(NC(=O)c1ccc(Cl)cc1)C(=O)OCC(=O)c1ccc[nH]1 (stereo not drawn) showed an activation of 9.46%. For COc1ccc(-c2onc3ccc(C(C)=O)cc23)cc1, the activation was 18% (active). For O=C(Nc1ccccc1OC(=O)c1ccccc1)c1ccccc1, the activation was 235% (active). With O=C(Nc1ccccc1)C1=C[C@H](c2ccc3c(c2)OCO3)C[C@H](OCCCCO)O1 the activation was 13% (active). For O=C(Nc1ccc(F)cc1)OCCN1CCN(Cc2ccccc2)CCC1=O, the activation was 5.99%. Work on COCc1cc(=O)[nH]c2cc(NC(=O)C(C)(C)CCl)c(C)cc12 yielded an activation of 4.59%. With Cc1ccc2c(c1)N(CC(=O)N1CCCc3ccccc31)C(=O)C(C)O2 (stereo not drawn) the activation was 21.6% (active). COc1ccc(OC)c(NC(=O)c2cc(S(=O)(=O)N(C)C)ccc2N2CCCC2)c1 was tested, and the activation was 7.08%. In the case of COc1ccccc1-[n+]1c(C)cc(/C=C2\Sc3ccccc3N2C)cc1C, the activation is reported as 12% (active). With CCCC1OC23CCCCC2C(C#N)(C#N)C1(C#N)C(=N)O3 (stereo not drawn) the activation was 179% (active). Work on CCOCCc1nnc(NC(=O)COC)s1 yielded an activation of 3.67%. For Oc1[nH]c2ccccc2c1N=Nc1cccc(Cl)c1, the activation was 7.29%. With COc1ccc(C(=O)N/N=C/c2sc3ccccc3c2O)cc1 the activation was 14.3% (active). COc1ccccc1/C=[N+](\[O-])C1SC(=S)N(C)C1(C)C (stereo not drawn) was tested, and the activation was 8.76%. CC(=O)c1cc(NC(=O)c2ccc(Cl)cc2)c(=O)oc1/C=C/N(C)C was tested, and the activation was 5.44%. With CCOC(=O)NC1(C(F)(F)F)C(=O)NC(C)=C1C(=O)OC (stereo not drawn) the activation was 19.8% (active). CCCCCCC(=O)N/N=C/c1ccco1 showed an activation of 7.23%. With CCC1C/C(=C\c2cc(OC)c(OC)cc2OC)C(=O)/C(=C/c2cc(OC)c(OC)cc2OC)C1 (stereo not drawn) the activation was 21.3% (active). COc1ccc(OC)c(-n2nnnc2SCC(=O)NCCc2ccccc2)c1 was tested, and the activation was 12.5% (active). With CCOC(=O)/C(=C\c1c[nH]c2ccccc12)NC(C)=O the activation was 31.7% (active). Nc1nc(NCc2ccco2)nc(N2CCCCCC2)c1[N+](=O)[O-] showed an activation of 6.31%. In the case of Cc1ccc[n+](-c2nc3ccccc3nc2[N-]S(=O)(=O)c2ccccc2)c1, the activation is reported as 55.5% (active). For CCN(CC)CCN1C(=O)c2cccc3cc(N)cc(c23)C1=O, the activation was 128% (active). For CC1=CC2=NC(=O)/C(=C\c3ccc(-c4cccc(Cl)c4)o3)C(=N)N2O1, the activation was 101% (active). N#CC1(NC(=O)CN2CCN(S(=O)(=O)c3ccccc3F)CC2)CCCC1 gave an activation of 2.39%. In the case of O=S(=O)(CCN(CCS(=O)(=O)C(F)(F)F)CC1CCCO1)C(F)(F)F (stereo not drawn), the activation is reported as 17.5% (active). With CCCCC1=CC2=C(c3ccco3)C(=O)C(C)(OC(=O)c3ccc(OC)cc3)C(=O)C2=CN1CCc1ccccn1 (stereo not drawn) the activation was 25.8% (active). In the case of CCOC(=O)/C(C#N)=C(C)/C=C1\Sc2ccccc2N1CC, the activation is reported as 11.9% (active). With COc1ccc(N2C(=O)[C@@H]3[C@H](C2=O)[C@H](C(C)=O)N2c4ccccc4C=C[C@@H]32)cc1 the activation was 9.39%. O=C(N/N=C/c1ccccc1OC(=O)c1ccc2c(c1)OCO2)c1cccc(F)c1 was tested, and the activation was 52.1% (active). With Cc1ccc(SCC(=O)OCC(=O)NCc2cccs2)cc1 the activation was 12.8% (active). For Cc1ccc2[nH]c(C)c(/C=C/c3cc[n+](C)cc3)c2c1, the activation was 171% (active). CCOC(=O)Cn1c(=NC(=O)c2cc(-c3cccs3)nc3ccccc23)sc2cc(S(N)(=O)=O)ccc21 gave an activation of 1.79%. For COc1ccc(Nc2cccc3ccccc23)cc1, the activation was 199% (active). For COC(=O)CCCCCN1C(=O)/C(=C\c2ccncc2)SC1=S, the activation was 4.31%. With C#Cc1ccc([C@@H]2C=C(C(=O)OCC=C)O[C@H](OCCCCO)C2)cc1 the activation was 9.72%. Work on Cc1cc(S(=O)(=O)Cc2noc(-c3c(C)noc3C)n2)c(C)cc1Cl yielded an activation of 5.06%. Cc1ccc(-n2c(C)cc(C(=O)COC(=O)c3ccc[nH]c3=O)c2C)cc1 was tested, and the activation was 6.02%. With O=[N+]([O-])c1ccc(/C=C/C2=NN(c3ccccc3)C(c3ccco3)C2)cc1 (stereo not drawn) the activation was 31.7% (active). CCOC(=O)N1CCC(Nc2cccc(SC)c2)CC1 was tested, and the activation was 246% (active). CCOc1cc(C2C3=C(CCCC3=O)N(C)C3=C2C(=O)CCC3)cc(Cl)c1O showed an activation of 6.5%. COc1ccc(CC(=O)NCc2csc(-c3cccs3)n2)cc1OC was tested, and the activation was 5.67%. In the case of CC(C)c1ccc(N2C(=O)/C(=C/N(C)C)SC2=S)cc1, the activation is reported as 57.7% (active). In the case of COc1ccc2ccccc2c1C(O)c1nccn1C (stereo not drawn), the activation is reported as 58% (active). With CC1=NN(c2ccc(C)c(C)c2)C(=O)/C1=C/c1ccc2c(c1)n(C)c(=O)n2C the activation was 57.9% (active). For COc1ccc(-c2nc(/C=C3\C(C)=Nc4ccccc43)c(O)o2)cc1, the activation was 12.1% (active). In the case of Cc1ccccc1N=Cc1cc2c(cc1O)OC(N)=C(C#N)C2c1ccccc1 (stereo not drawn), the activation is reported as 15.4% (active). In the case of CC1C2(C)OC(=N)C(C#N)(C(C)O2)C1(C#N)C#N (stereo not drawn), the activation is reported as 13.7% (active). COc1ccc(CN2CCC(=O)N([C@H](CO)c3ccccc3)CC2)cc1 was tested, and the activation was 21.1% (active). With O=C(Nc1ccc2c(c1)OCO2)c1ccc2c(c1)OCO2 the activation was 16.1% (active). Compound Cc1cc(S(=O)(=O)NC(C)C)ccc1OCC(=O)NCc1ccccc1 has an activation of 3.1%. COc1cc2nc(/C=C/c3ccc(N(C)C)cc3)sc2cc1SC was tested, and the activation was -0.52%. For Cc1cc(/C=C2\SC(=S)N(Cc3ccco3)C2=O)c(C)n1-c1ccccc1, the activation was 17.4% (active). In the case of C/C=C/c1ccc(OCCCNCC(C)O)c(OC)c1 (stereo not drawn), the activation is reported as 663% (active). In the case of COc1ccc(N2C(=O)[C@@H]3[C@H](C2=O)[C@H]2c4ccccc4C=CN2[C@@H]3C(=O)Nc2ccccc2)cc1, the activation is reported as 55.7% (active). For CCNC(=O)NNC(=O)C1CC(c2cccs2)=NO1 (stereo not drawn), the activation was 4.43%. For N#C/C(=C/c1ccc(N2CCOCC2)o1)C(=O)NC1CCCCC1, the activation was -0.07%. For Cc1cc[n+](-c2[nH]c(=O)sc2/C=N/NC([S-])=Nc2ccccc2)cc1, the activation was 18.3% (active). CCOC(=O)C(=O)Nc1nnc(COc2ccccc2)s1 was tested, and the activation was 9.76%. With COc1ccc2nc3ccccc3nc2c1NC(=O)c1ccc(Br)cc1 the activation was 139% (active). With O=C(Nc1cc2c3c(c1)CC(=O)N3CCC2)C1CC1 the activation was 10.7%. Work on CCN1C(=S)SC(=O)C1=C1C=C(C)N(Cc2ccco2)C(C)=C1 yielded an activation of 8.86%. For CCN1/C(=C\C=C(C(C)=O)C(C)=O)Sc2ccccc21, the activation was 9.03%. Compound O=C(C1=C(O)C(=O)N(c2nccs2)C1c1ccccc1)c1cc2ccccc2o1 (stereo not drawn) has an activation of 5.32%. For CCOC(=O)N1CCC(NC(=O)c2cccs2)CC1, the activation was 6.98%. CCCN1C(=O)/C(=C/c2ccc(N3CCOCC3)cc2)NC1=S was tested, and the activation was 217% (active). In the case of CCCCNc1nc(-c2ccccc2)nc(-n2ccnc2)n1, the activation is reported as 15.9% (active). Work on CCc1ccc(C(=O)NNc2ccccc2F)cc1 yielded an activation of 7.76%. In the case of CCn1c(O)c(/C=N/N=C/c2ccc(OC)cc2)c2cc(C3=NNC(=O)CC3)ccc21, the activation is reported as 20.9% (active). CC(C)c1nnc(N2C(=O)C(O)=C(C(=O)c3cccs3)C2c2ccccc2)s1 (stereo not drawn) gave an activation of 7.93%. In the case of CCOc1ccc2cc(/C=C/C(=O)c3ccco3)c(Cl)nc2c1, the activation is reported as 4.88%. Compound Cc1cc2oc3ccc(NCCCn4ccnc4)cc3c(=O)c2cc1C has an activation of 1.5%. In the case of O=C(O)c1ccc2c(c1)S(=O)(=O)c1ccccc1C2=O, the activation is reported as 6.82%. For Cc1ccc(Cl)c(NC(=O)CN(C)CC(=O)Nc2ccc(F)c(F)c2F)c1Cl, the activation was 2.04%. Compound Cc1nccc(-c2cccc(N/N=C(\C#N)C(=O)c3ccccc3)c2)n1 has an activation of 6.06%. With CCCCOC(=O)Cn1c2ccc(OC)cc2c2nc3ccccc3nc21 the activation was 12.9% (active). In the case of CN1C2CCC1/C(=C/c1cccn1C)C(=O)/C2=C\c1cccn1C, the activation is reported as 9.37%. With C=CCn1c(=O)/c(=C/c2cc(OC)c(OC)c(OC)c2)s/c1=C(/C#N)c1nc2ccccc2n1C the activation was 8.61%. With CC(C)(C)OC(=O)N1CCC(Cc2cc(-c3cccnc3)no2)(C(=O)O)CC1 the activation was 15.8% (active).
